In ChEMBL document CHEMBL1126138, “Preparation and opioid activity of analogues of the analgesic dipeptide 2,6-dimethyl-L-tyrosyl-N-(3-phenylpropyl)-D-alaninamide” (J Med Chem, 1992):

Assays:
Mu-type opioid receptor = Mu-type opioid receptor (Rattus norvegicus, UniProt P33535); experiment: Binding ability towards opioid receptor mu expressed in homogenates of rat brain.; type: tissue-based
[1] = target: Delta-type opioid receptor (Rattus norvegicus) (UniProt P33533); experiment: Ratio of IC50 of opioid receptor delta to IC50 opioid receptor mu
Sequence of Delta-type opioid receptor (Rattus norvegicus) (P33533 whole entry): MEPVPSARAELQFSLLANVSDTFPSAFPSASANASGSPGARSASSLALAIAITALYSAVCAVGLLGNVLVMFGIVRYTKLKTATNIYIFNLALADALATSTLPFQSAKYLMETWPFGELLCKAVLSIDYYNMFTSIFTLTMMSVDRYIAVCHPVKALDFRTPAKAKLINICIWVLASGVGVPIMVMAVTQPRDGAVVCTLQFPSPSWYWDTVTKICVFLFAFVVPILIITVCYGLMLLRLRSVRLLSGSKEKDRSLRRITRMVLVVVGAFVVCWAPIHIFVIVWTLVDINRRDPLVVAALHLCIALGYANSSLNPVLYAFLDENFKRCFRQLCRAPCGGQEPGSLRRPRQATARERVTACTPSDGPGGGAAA

Mus musculus [2] = experiment: Number of mice of those tested in which 10 mg/kg compound inhibited writhing; type: functional
Outline: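 Mouse writhing test with a single 10 mg/kg dose of compound. The value is the count of mice whose writhing was inhibited, out of the number tested.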

[3] = target: Delta-type opioid receptor (Rattus norvegicus, UniProt P33533); experiment: Binding ability towards opioid receptor delta expressed in homogenates of rat brain.; type: tissue-based
Sequence of Delta-type opioid receptor (P33533 whole entry): as above

[4] = target: Kappa-type opioid receptor (Rattus norvegicus) (UniProt P34975); experiment: Ratio of IC50 of opioid receptor kappa to IC50 opioid receptor mu
Sequence of Kappa-type opioid receptor (Rattus norvegicus) (P34975 whole entry): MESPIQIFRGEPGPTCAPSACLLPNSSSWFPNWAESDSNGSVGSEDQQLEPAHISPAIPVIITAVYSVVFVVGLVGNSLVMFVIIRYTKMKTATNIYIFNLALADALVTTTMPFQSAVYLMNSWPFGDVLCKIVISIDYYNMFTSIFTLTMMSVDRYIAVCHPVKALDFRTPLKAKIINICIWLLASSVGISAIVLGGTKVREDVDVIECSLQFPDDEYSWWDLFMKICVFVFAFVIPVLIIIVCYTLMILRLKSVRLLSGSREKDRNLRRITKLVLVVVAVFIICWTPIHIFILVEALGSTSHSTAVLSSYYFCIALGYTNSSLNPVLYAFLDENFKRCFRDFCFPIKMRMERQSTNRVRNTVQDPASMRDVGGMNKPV

Mus musculus [5] = organism: Mus musculus; experiment: Analgesic activity evaluated in mice by writhing test (confidence limit); type: functional
[6] = target: Delta-type opioid receptor (Rattus norvegicus) (UniProt P33533); experiment: Binding ability towards opioid receptor delta expressed in homogenates of rat brain at 100 nM concentration; type: tissue-based
Outline: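 Rat brain homogenate, δ opioid binding site. Test compound at 100 nM. The value is the maximum percent displacement at that concentration.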

Sequence of Mu-type opioid receptor (P33535 whole entry): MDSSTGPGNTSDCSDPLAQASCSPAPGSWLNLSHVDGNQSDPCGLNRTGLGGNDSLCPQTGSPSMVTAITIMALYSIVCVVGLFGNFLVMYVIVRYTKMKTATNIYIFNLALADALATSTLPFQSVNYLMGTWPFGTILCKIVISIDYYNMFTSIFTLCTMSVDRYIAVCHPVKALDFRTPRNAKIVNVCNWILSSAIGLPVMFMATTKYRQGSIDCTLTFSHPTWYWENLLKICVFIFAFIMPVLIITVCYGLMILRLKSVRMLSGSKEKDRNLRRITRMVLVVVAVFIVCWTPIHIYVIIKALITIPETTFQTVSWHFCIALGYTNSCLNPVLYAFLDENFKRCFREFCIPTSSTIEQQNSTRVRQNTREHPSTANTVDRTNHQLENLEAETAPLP

| Structure (SMILES) | IC50 (Mu-type opioid receptor) [nM] | Ratio [1] | No. of mice (Mus musculus [2]) | IC50 [3] [nM] | Ratio [4] | ED50 (Mus musculus [5]) [mg/kg] | Displacement [6] [%] |
| --- | --- | --- | --- | --- | --- | --- | --- |
| Cc1cc(O)cc(C)c1C[C@H](N)C(=O)N1CCCCC1CNCCCc1ccccc1 (some centres not stated) | 0.045 | 269 | 3 | 12.1 | 222 | – | – |
| Cc1cc(O)cc(C)c1C[C@H](N)C(=O)N[C@H](C)C(=O)NCCCc1ccccc1 | 0.13 | 30.6 | – | 3.98 | 2920 | 0.52 | – |
| Cc1cc(O)cc(C)c1C[C@H](N)C(=O)N[C@@H](COCCCc1ccccc1)COC(C)(C)C | 33 | 10.3 | – | 340 | 282 | 1.7 | – |
| Cc1cc(O)cc(C)c1C[C@H](N)C(=O)NC(C)/C(F)=C/CCCc1ccccc1 (some centres not stated) | 6.9 | – | – | – | 1160 | 2.1 | 47.3 |
| Cc1cc(O)cc(C)c1C[C@H](N)C(=O)N1CCCCC1COCCCc1ccccc1 (some centres not stated) | 1.62 | 67.9 | – | 110 | 173 | 2.1 | – |
| Cc1cc(O)cc(C)c1C[C@H](N)C(=O)N[C@H](C)COCCCc1ccccc1 | – | 42 | 3 | 21 | 2600 | – | – |
| Cc1cc(O)cc(C)c1C[C@H](N)C(=O)N[C@H](CO)COCCCc1ccccc1 | 1.67 | 139 | – | 233 | 3530 | 2.1 | – |
| Cc1cc(O)cc(C)c1C[C@H](N)C(=O)N[C@H](C)CNCCCc1ccccc1 | 0.13 | 354 | 4 | 46 | 2540 | – | – |
| Cc1cc(O)cc(C)c1C[C@H](N)C(=O)NC(C)/C=C/CCCc1ccccc1 (some centres not stated) | 5.4 | – | – | – | 1100 | 2.1 | 39.3 |
